CSC inhib: cancer stem cell inhibition | cancer stem cell-like cells viability, luminescence | inhibition, % at 7.5 µM | hit rate 1.1% among 300,000; in the data active means inhibition above about 75%; inconclusive means no clear call, values can overlap the other calls; tested in HMLE shEcad cells
PolyA inh: yeast polyadenylation inhibition; hit rate 0.02% among 300,000; activity score, % at 12 µM; S. cerevisiae SKY197-pL101 polyadenylation reporter, beta-gal luminescence; efflux-impaired pdr1/pdr3 knockout yeast; score 100 = 6 SD above DMSO;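 active means lowest replicate activity score at least 50, where 100 means six control SD above control mean; inconclusive means lowest score under 50 but half or more replicates reach 50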;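 further: yeast exposed to compound for 9 h at 30 °C; higher score means more reporter readthrough which indicates perturbed polyadenylation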
HIF activator: HIF pathway transcriptional activation; activation, % at 7.5 µM (by protocol); AID 1910; U2OS HRE-luciferase reporter, luminescence; normalized: DMSO 0%, desferrioxamine 100%; hit rate 0.32% among 300,000;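 active means mean activation of at least 10% of the iron chelator positive control signal, with at least half of replicates also reaching 10%; inconclusive means mean and replicate majority disagree about reaching 10%; inactive means mean and most replicates under 10%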
Calb FLC: affects C. albicans growth with fluconazole | C. albicans CaCi-2 (fluconazole-resistant clinical isolate) + fluconazole, Alamar Blue growth, 48 h | growth inhibition, % (concentration not given with the values) | hit rate 0.57% among 300,000 | AID 1979;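 active means growth inhibition above about 58% in most replicates, limit read from the data, passing the limit was not always enough; inconclusive means exactly half the replicates above a set limit; inactive means most replicates below a set limit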;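 further: all wells also contain fluconazole at 8 µg/ml as a sub-toxic cotreatment; 0% = median of DMSO wells and 100% = median of geldanamycin control wells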
Beta cell apopt: blocks beta cell apoptosis. hit rate 0.8% among 300,000. INS-1E cytokine-induced death, ATP luminescence, 48 h; percent of positive-control rescue, neutral wells zero. protection from apoptosis, % (no concentration beside the values);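 active means Every replicate reaches about 75%, or at least half do and their mean reaches it too, limit read from the data; inconclusive means At least half of replicates reach the limit but their mean does not; inactive means Under half of replicates reach the limit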;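 further: 0% = cytokine-treated negative control wells and 100% = positive control rescue; higher means more ATP so stronger rescue from cytokine killing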
T cruzi inh: T. cruzi replication inhibition | T. cruzi beta-gal in NIH3T3, luminescence, 90 h | inhibition, % (concentration not given with the values) | hit rate 1.4% among 300,000;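 active means mean inhibition across valid replicates above about 55%, limit read from the data; inconclusive means mean below that limit but half or more replicates reach it; inactive means mean below it, under half of replicates reach it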;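 further: signal also drops with host cell toxicity which is not excluded here; 0% = plate median of DMSO wells and 100% = zero luminescence signal; higher percent means less beta-gal luminescence so fewer parasites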
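assay system = mouse NIH/3T3 fibroblasts infected with β-gal-expressing T. cruzi Tulahuen C4 | input = 5,000 NIH/3T3 host cells per well | buffer or medium = DMEM plus 2% FBS | timing = 3 h host attachment, then at least 90 h co-culture | measured by = GalScreen luminescence, 60 min | evaluation = luminescence reflecting intracellular parasite burden, expressed as percent inhibition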
* hit, by the source's call; ? = inconclusive; nt = no result given. Sampled rows, rich in hits. Any-hit rate of the full collection: about 3.1%.

SMILES	CSC inhib	PolyA inh	HIF activator	Calb FLC	Beta cell apopt	T cruzi inh
Cc1cc(-c2csc(NC(=O)c3cc4ccccc4o3)n2)c(C)n1C	2.9	-3.9	0.0	-26.2	-3.2	-22.0
CCOC(=O)N1CCN(CC(O)COCCC23CC4CC(CC(C4)C2)C3)CC1 (stereo unspecified)	26.3	-2.0	0.1	2.1	nt	67.9*
O=C(O)c1ccc(NC2=C(Cl)C(=O)c3ccccc3C2=O)cc1	102.3*	-13.5	1.8	-19.4	14.1	55.2*
Cc1nn(-c2ccccc2)c2nc(N)c(C(N)=O)cc12	nt	-1.1	1.0	-0.7	nt	-3.2
O=C(CSc1nc2ccccc2o1)N1N=C(c2cccs2)CC1c1ccc(F)cc1 (stereo unspecified)	16.6	2.9	-0.3	7.0	0.2	40.2
Cc1cc(C(=O)N2CCCC(N3CCN(c4cccc(Cl)c4)CC3)C2)n(C)n1 (stereo unspecified)	25.3	14.0	0.9	17.4	0.5	5.0
O=C(Cn1cnc2c(nnn2Cc2ccc(Cl)cc2)c1=O)NC1CCCC1	-8.2	28.7	-0.3	-4.5	5.6	-6.9
NC(=O)c1ccc(NC(=O)COC(=O)c2c3c(nc4ccccc24)/C(=C\c2cccs2)CCC3)cc1	115.2*	7.0	0.0	57.2	59.7	36.8
Cc1ccc(N(C)S(=O)(=O)c2ccc(-c3cc(C)no3)s2)cc1	-20.2	-12.8	9.7*	21.9	-1.7	0.0
Cc1cc(N2CCOCC2)nc2ccc(NC(=S)NCCC(C)C)cc12	49.1	-9.9	-0.8	10.3	14.8	15.1
Cc1cc(C(=O)NNc2c(Cl)cccc2Cl)no1	-8.9	-2.0	0.3	-2.4	-1.3	-0.3
Cc1ccc(S(=O)(=O)Nc2ccc3nc(C)sc3c2)cc1	-12.8	-12.0	0.1	4.3	24.7	-29.3
O=C(NCCc1ccc(Cl)cc1)c1cc(S(=O)(=O)N2CCCCC2)c[nH]1	3.9	-12.3	-0.1	6.2	-0.9	4.4
C/C(CC(=O)NCc1ccco1)=N\NC(=O)c1ccc([N+](=O)[O-])cc1Cl	nt	-17.9	0.0	-1.8	-6.1	5.8
Cc1ccsc1/C=N/NC(=O)c1cc(-c2ccncc2)nc2ccccc12	78.3*	1.2	1.1	0.8	3.7	-48.7
N#CC1=C(SCC(=O)c2ccc(Br)cc2)NC2=C(C(=O)CCC2)C1c1ccco1 (stereo unspecified)	91.3*	nt	nt	nt	nt	nt
COc1ccccc1CNC(=S)Nc1ccc2nc(N3CCN(C)CC3)cc(C)c2c1	79.7*	2.3	-0.9	-5.1	-4.8	57.4*
CCOC(=O)COc1ccc(/C=C/[N+](=O)[O-])c(OCC(=O)OCC)c1	5.8	-5.1	-1.0	-11.4	9.9	10.8
Cc1cccc(N2CCN(C(=O)c3cn(C)c(=O)c4c3c3ccccc3n4C)CC2)c1C	60.4	-13.4	1.2	56.7*	-15.5	51.3
C=CCn1c2ccccc2c(=O)c2cc(C#Cc3ccccn3)ccc21	75.5*	nt	nt	nt	8.3	nt
O=C1c2ccccc2C(=O)c2c(NCCCN(CCO)CCO)cccc21	nt	-2.2	0.0	-10.1	nt	?
Cn1nnnc1Sc1ncnc2scc(-c3cccc(S(C)(=O)=O)c3)c12	39.3	nt	nt	nt	-59.0	nt
OC(CNCCc1ccc(C(F)(F)F)cc1)COC(c1ccccc1)c1ccccc1 (stereo unspecified)	107.3*	14.4	-0.1	4.3	22.7	45.9
COc1cc(/C=N/NC(=O)c2c(-c3ccccc3)noc2C)ccc1O	-5.9	0.2	-0.5	-3.1	-2.9	-0.1
O=C(Nc1ccc(Cl)cc1)Nc1ccccc1Sc1ncc([N+](=O)[O-])s1	84.4*	-10.4	4.1	-5.1	23.2	18.0
COc1cc(C(=O)Oc2ccccc2/C=N/NC(=O)c2ccc(Cl)cc2Cl)cc(OC)c1OC	22.1	6.9	2.7	-3.1	92.1*	10.4
CCC(CO)Oc1cc(NCc2ccc(Cl)cc2)c2ncn(C(C)C)c2c1 (stereo unspecified)	nt	nt	nt	nt	1.1	nt
CCN(CC)CCOC(=O)c1ccc(N/C=C(/C#N)c2nc(-c3ccc4c(c3)OCO4)cs2)cc1	-5.0	1.0	0.6	11.0	112.6*	48.6
O=C1N=c2ccccc2=C1c1c(O)n(-c2cccc(F)c2)[nH]c1=O	83.1*	-1.1	-0.6	-3.6	-4.9	-9.2

Source: PubChem BioAssay (Broad Institute)
